Assay results gathered from unrelated publications.
Target: Phosphorylase b kinase gamma catalytic chain, skeletal muscle/heart isoform (PHKG1, Homo sapiens, UniProt Q16816)

Compound | test | conditions | quantity | value
CN(C)C(=O)Cn1cc(-c2nc([C@@](C)(c3ccc(-c4cnc(N)nc4)cc3)C3CC3)no2)cn1 | cell-free assay, competition with immobilised ligand | 1 µM | remaining binding | 77%
CCCCNc1ncc2c(-c3ccc(F)cc3)nn(C[C@H]3CC[C@H](N)CC3)c2n1 | target engagement in cells, inhibitor, chemoproteomics | 20 mM | inhibition | 26.4%
Nc1nc(Nc2ccccc2)sc1C(=O)c1c(F)cccc1F | enzyme activity, inhibitor | 10 µM | remaining activity | 88%
Cc1ccc(C(=O)Nc2ccc(CN3CCN(C)CC3)c(C(F)(F)F)c2)cc1C#Cc1cnc2cccnn12 | enzyme activity, inhibitor | 23.5 nM | remaining activity | 100%
c1ccc(CNc2nc(N3CCOc4ccccc43)nc3c2CCCC3)cc1 | target engagement in cells, inhibitor, chemoproteomics | 20 mM | inhibition | 2%
CC/C(=N\NC(=O)NCc1cccc(O)c1)c1ccc(O)c(C)c1O | enzyme activity, inhibitor | 0.1 µM | inhibition | -1.8%
O=C1NC(=O)c2cc(Nc3ccc(F)cc3)c(Nc3ccc(F)cc3)cc21 | cell-free assay | 0.5 µM | remaining signal | 94.8%
CS(=O)(=O)N1CCCC(NC(=O)[C@H](CCC2CCCCC2)NC(=O)c2ccc(CNc3ncnc4c3nnn4-c3ccccc3)cc2)C1 (some centres unmarked) | cell-free assay, competition with immobilised ligand | 0.1 µM | remaining binding | 87%
COc1cc(Cl)c(C(=O)N[C@@H](CN[C@H]2CC[C@@H](N)CC2)Cc2ccc(C#N)cc2)cc1-c1ccc(CN[C@H](C)c2ccc(C)cc2)o1 | enzyme activity, inhibitor | 1 µM | remaining activity | 68%
CS(=O)(=O)c1cc(C2(NC(=O)c3cncc4c3cnn4-c3ccc(F)cc3)CC2)ccn1 | cell-free assay, competition with immobilised ligand | 1 µM | remaining binding | 78%
Oc1cccc(-c2nc(N3CCOCC3)c3oc4ncccc4c3n2)c1 | enzyme activity, inhibitor | 10 µM | remaining activity | 84%
CC(C)(C)C(=O)c1sc(NC2CCCCC2)nc1N | enzyme activity, inhibitor | 10 µM | remaining activity | 112%
CCCOc1ccc([C@H]2[C@H](C(=O)O)[C@@H](c3ccc4c(c3)OCO4)CN2CC(=O)Nc2c(CC)cccc2CC)cc1 | cell-free assay, competition with immobilised ligand | 1 µM | remaining binding | 99%
COc1cc2ncnc(Nc3ccc(Oc4ccccc4)c(C)c3C)c2cc1OC | enzyme activity, inhibitor | 1 µM | inhibition | 2%
CNCc1ccccc1-c1csc([C@H](C)Nc2nc(C)nc3cc(OC)c(OC)cc23)c1 | cell-free assay, competition with immobilised ligand | 1 µM | remaining binding | 87%
N#CCCc1ccc2c(c1)-c1[nH]c3ccc([N+](=O)[O-])cc3c1CC(=O)N2 | cell-free assay | 0.5 µM | remaining signal | 7.72%
COc1cccc(CNC(=O)c2nc3scc(COCc4ccc(C(=O)O)cc4)c3c(=O)[nH]2)c1 | cell-free assay, competition with immobilised ligand | 1 µM | remaining binding | 100%
CC(C)(C)c1nc(-c2cccc(NS(=O)(=O)c3c(F)cccc3F)c2F)c(-c2ccnc(N)n2)s1 | enzyme activity, inhibitor, radiometric | 1 µM | remaining activity | 97%
Nc1ncnc2occ(-c3ccc(NC(=O)Nc4cc(C(F)(F)F)ccc4F)cc3)c12 | cell-free assay, inhibitor | 20 µM | remaining signal | 92%
O=C(Nc1cnn(-c2csc(C(=O)NC3COC3)c2)c1)Nc1ccccc1Cl | enzyme activity, inhibitor | 5 µM | remaining activity | 102%
